Measured values of several laboratories.
Each line is one published result; the experiments were not run side by side.

Nc1cc(Br)c(Br)cc1N
IC50 (ME-180; cell growth or viability; 72 h): 75 µM

CCCCCOc1ccc(-c2cc(-c3ccc(C(=O)N[C@H]4C[C@@H](O)[C@@H](O)NC(=O)[C@@H]5[C@@H](O)[C@@H](C)CN5C(=O)[C@H]([C@H](O)CC(N)=O)NC(=O)[C@H]([C@H](O)[C@@H](O)c5ccc(O)c(OS(=O)(=O)O)c5)NC(=O)[C@@H]5C[C@@H](O)CN5C(=O)[C@H]([C@@H](C)O)NC4=O)cc3)no2)cc1
inhibition (Candida dubliniensis; biofilm formation; 16 µg/mL): 42%

COc1cccc(Oc2ccccc2NC(=O)CNC(=O)c2cccc3ccccc23)c1
GI50 (HL-60; cell growth or viability; 48 h): 0.0813 µM

CO[C@H]1/C=C/O[C@@]2(C)Oc3c(C)c(O)c4c(O)c(c(/C=N/N5CCN(C)CC5)c(O)c4c3C2=O)NC(=O)/C(C)=C\C=C\[C@H](C)[C@H](O)[C@@H](C)[C@@H](O)[C@@H](C)[C@H](OC(C)=O)[C@@H]1C
IC50 (Vero; cell growth or viability; 18 h): 120 µg/mL

CN[C@H](CC(C)C)C(=O)N[C@H]1C(=O)N[C@@H](CC(N)=O)C(=O)N[C@H]2C(=O)N[C@H]3C(=O)N[C@H](C(=O)N[C@H](C(=O)O)c4cc(O)cc(O)c4-c4cc3ccc4O)[C@H](O)c3ccc(c(Cl)c3)Oc3cc2cc(c3O[C@@H]2O[C@H](CO)[C@@H](O)[C@H](O)[C@H]2O[C@H]2C[C@](C)(N)[C@H](O)[C@H](C)O2)Oc2ccc(cc2Cl)[C@H]1O
MIC (Enterobacter cloacae; microbial growth, broth dilution; ATCCBAA1143): > 64 µg/mL

Nc1cc(Cl)c(Cl)cc1N
IC50 (ME-180; cell growth or viability; 72 h): 100 µM

CN1C[C@H](C(=O)N[C@]2(C)O[C@@]3(O)[C@@H]4CCCN4C(=O)[C@H](Cc4ccccc4)N3C2=O)C=C2c3cccc4[nH]cc(c34)C[C@H]21
EC50 (NCI-H1299; cell growth or viability, MTT; 72 h): ~25 µM

CC1CCN(CCCN2/C(=C/c3cc[n+](C)c4ccccc34)Sc3ccccc32)CC1.[I-]
MIC (Enterobacter cloacae; microbial growth, broth dilution; ATCCBAA1143): > 64 µg/mL
